Test results: ChEMBL document CHEMBL1128286, “Lipophilic, acid-stable, adenosine deaminase-activated anti-HIV prodrugs for central nervous system delivery. 2. 6-Halo and 6-alkoxy prodrugs of 2'-beta-fluoro-2',3'-dideoxyinosine” (J Med Chem, 1995)

Key:
PBMC [1] = experiment: Anti-HIV activity measured as the ability to inhibit HIV -1 p24 Gag protein production, using PHA/PBM system.; type: functional, cell-based; conditions: Homo sapiens
Outline: (§1)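 PBMs from an HIV-seronegative donor, PHA-stimulated 3 days before drug addition, preincubated 2 h with compound, then infected with 250 TCID50 HIV-1 ERS104pre. Cultured at 37 °C in complete medium (15% FCS) with rIL-2. Day-8 supernatant p24 Gag measured by RIA; % protection is the reduction versus infected untreated controls. Quadruplicate.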

[2] = Half-life time was determined; type: ADME
[3] = biological target: T1, Adenosine deaminase (Bos taurus) (UniProt P56658); experiment: Relative Adenosine deaminase hydrolysis rate was determined in vitro by disappearance of the substrate […] on isolated enzyme
T1 sequence (whole entry): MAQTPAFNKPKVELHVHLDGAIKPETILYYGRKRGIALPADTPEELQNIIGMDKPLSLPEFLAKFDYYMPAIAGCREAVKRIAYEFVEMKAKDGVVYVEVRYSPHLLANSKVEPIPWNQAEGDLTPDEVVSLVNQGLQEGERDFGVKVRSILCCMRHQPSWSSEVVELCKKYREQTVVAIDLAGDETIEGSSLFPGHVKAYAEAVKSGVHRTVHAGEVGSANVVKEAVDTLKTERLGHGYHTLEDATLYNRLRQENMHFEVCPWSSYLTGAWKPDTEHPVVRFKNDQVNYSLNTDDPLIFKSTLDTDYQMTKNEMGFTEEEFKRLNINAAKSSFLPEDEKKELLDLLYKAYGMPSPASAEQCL
Outline: (§2)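 Calf intestinal mucosa ADA, 0.05–1.0 unit, incubated with 50 µM substrate in pH 7.4, 0.01 M phosphate buffer at 37 °C. Timed aliquots quenched with water plus dCF and heated 1 min at 95 °C. Substrate loss and F-ddI formation followed by HPLC and fitted as exponential decay or association. Rate per unit ADA normalized to F-ddA.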

PBMC [4] = experiment: % protection was determined as the percent reduction in HIV p24 Gag protein production using PHA/PBM system at 80 uM concentration.; type: functional, Homo sapiens; outline: as §1
PBMC [5] = experiment: % protection was determined as the percent reduction in HIV p24 Gag protein production using PHA/PBM system at 40 uM concentration.; type: functional, Homo sapiens; outline: as §1
PBMC [6] = experiment: % protection was determined as the percent reduction in HIV p24 Gag protein production using PHA/PBM system at 5 uM concentration.; type: functional, Homo sapiens; outline: as §1
[7] = biological target: T1, Adenosine deaminase (Bos taurus); experiment: Relative Adenosine deaminase hydrolysis rate was determined in vitro by appearance of the F-ddI […] on isolated enzyme; outline: as §2
[8] = Partition coefficient (logP); type: physicochemical; conditions: octanol/water
Outline: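 Octanol/pH 7.0 buffer partition coefficient measured by microscale shake-flask, with HPLC quantification of both phases. Run in triplicate; mean ± SD of three determinations.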

PBMC [9] = experiment: % protection was determined as the percent reduction in HIV p24 Gag protein production using PHA/PBM system at 10 uM concentration.; type: functional, Homo sapiens; outline: as §1
PBMC [10] = experiment: % protection was determined as the percent reduction in HIV p24 Gag protein production using PHA/PBM system at 20 uM concentration.; type: functional, Homo sapiens; outline: as §1
PBMC [11] = experiment: % protection was determined as the percent reduction in HIV p24 Gag protein production sing PHA/PBM system at 80 uM concentration.; type: functional, Homo sapiens; outline: as §1
[12] = Half life period was determined, at pH 1.0; type: ADME
Outline: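 Nucleoside (1.0 mM aqueous stock, diluted 1:20) incubated in pH 1.0 HCl/KCl buffer at 37 °C. Timed aliquots diluted into pH 7.4 phosphate buffer and quantified by isocratic C18 HPLC (15% CH3CN in pH 7.0, 0.01 M phosphate). Data fitted to first-order exponential decay or association.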

Row | SMILES | IC50 (PBMC [1]) | half-life [2] | Activity [3] | Protection (PBMC [4]) | Protection (PBMC [5]) | Protection (PBMC [6]) | Activity [7] | logP [8] | Protection (PBMC [9]) | Protection (PBMC [10]) | Protection (PBMC [11]) | half-life [12]
1 | COc1ncnc2c1ncn2C1OC(CO)CC1F (stereo unspecified) | 20 µM | 29.6 h | 0.63 | 92% | 75% | 18% | 0.64 | 0.245 | 35% | 49% | – | –
2 | OCC1CC(F)C(n2cnc3c(I)ncnc32)O1 (stereo unspecified) | 10.4 µM | 20.9 h | 0.28 | 96% | 96% | 27% | 0.21 | 0.627 | 45% | 81% | – | –
3 | O=c1[nH]cnc2c1ncn2[C@H]1CC[C@@H](CO)O1 [DIDANOSINE] | < 5 µM | – | – | 98% | 98% | 97% | – | – | 96% | 98% | – | –
4 | Cc1cn([C@H]2C[C@H](N=[N+]=[N-])[C@@H](CO)O2)c(=O)[nH]c1=O [ZIDOVUDINE] | – | – | – | – | – | – | – | 0.052 | – | – | – | –
5 | CCOc1ncnc2c1ncn2C1OC(CO)CC1F (stereo unspecified) | 14.1 µM | 29.2 h | 0.008 | 93% | 79% | 32% | – | 0.803 | 39% | 58% | – | –
6 | OCC1CC(F)C(n2cnc3c(Cl)ncnc32)O1 (stereo unspecified) | 5.9 µM | 91.7 h | 2 | – | 97% | 40% | 1.6 | – | 70% | 92% | 98% | –
7 | OCC1CC(F)C(n2cnc3c(O)ncnc32)O1 (stereo unspecified) | < 5 µM | – | – | 98% | 97% | 54% | – | – | 61% | 89% | – | –
8 | OCC1CC(F)C(n2cnc3c(Br)ncnc32)O1 (stereo unspecified) | 6.5 µM | 48.5 h | 1.7 | 99% | 97% | 31% | 1.5 | 0.443 | 71% | 90% | – | –
9 | OCC1CC(F)C(n2cnc3c(F)ncnc32)O1 (stereo unspecified) | < 5 µM | – | 202 | 99% | 99% | 58% | 233 | 0.056 | 83% | 97% | – | 0.54 h
